{"source": "ChEMBL document CHEMBL1770087", "about": "“Novel 3-chlorooxazolidin-2-ones as antimicrobial agents” (Bioorg Med Chem Lett, 2011)", "key": {"[1]": {"assay": "Cytotoxicity against mouse L929 cells after 1 hr at pH 7 by Dojindo cell proliferation assay", "assay_type": "cell-based", "procedure,_shortened": "(§1)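 L929 mouse fibroblasts exposed to test article for 1 h in test solution at pH 7, or at pH 4 where flagged. Compound then removed and cells incubated overnight. Viability read with Dojindo cell proliferation assay; CT50 reported in mM.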"}, "Candida albicans": {"tested_on": "Candida albicans", "assay": "Antifungal activity against Candida albicans ATCC 10231 at pH 7 by CLSI M26A method", "assay_type": "functional", "procedure,_shortened": "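Modified CLSI M26-A method with phosphate-buffered saline (pH 7) in place of Mueller–Hinton broth and compound contact shortened to 1 h. The read-out was the minimum fungicidal concentration (MFC).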"}, "Escherichia coli": {"tested_on": "Escherichia coli", "assay": "Antibacterial activity against Escherichia coli ATCC 25922 at pH 7 by CLSI M26A method", "assay_type": "functional", "procedure,_shortened": "(§2)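 Modified CLSI M26-A bactericidal method in which phosphate-buffered saline (pH 7) replaced Mueller–Hinton broth and compound contact was cut to 1 h. The read-out was the minimum bactericidal concentration (MBC).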"}, "Staphylococcus aureus": {"tested_on": "Staphylococcus aureus", "assay": "Antibacterial activity against Staphylococcus aureus ATCC 29213 at pH 7 by CLSI M26A method", "assay_type": "functional", "procedure,_shortened": "as §2"}, "[2]": {"assay": "Therapeutic index, ratio of CT50 for mouse L929 cells to Escherichia coli ATCC 25922", "assay_type": "cell-based", "conditions": "pooled result: one value given for 2 cell lines, strains, targets or settings, read-out: TI"}, "[3]": {"assay": "Therapeutic index, ratio of CT50 for mouse L929 cells to Candida albicans ATCC 10231", "assay_type": "cell-based", "conditions": "read-out: TI", "procedure,_shortened": "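Antifungal index is the L929 CT50 (1 h exposure, overnight recovery, Dojindo viability) divided by the MFC against C. albicans. MFC is from a modified CLSI M26-A method: phosphate-buffered saline pH 7 in place of Mueller–Hinton broth, 1 h compound residence.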"}, "[4]": {"assay": "Cytotoxicity against mouse L929 cells after 1 hr at pH 4 by Dojindo cell proliferation assay", "assay_type": "cell-based", "procedure,_shortened": "as §1"}}, "data": [{"smiles": "CC1(CS(=O)(=O)[O-])COC(=O)N1Cl.[Na+]", "note": "(configuration not stated)", "values": [{"measurement": "CC50 at 1 h", "setting": "[1]", "value": 800, "unit": "µM"}, {"measurement": "MFC", "setting": "Candida albicans", "value": 1020, "unit": "µg/mL"}, {"measurement": "MBC", "setting": "Escherichia coli", "value": 256, "unit": "µg/mL"}, {"measurement": "MBC", "setting": "Staphylococcus aureus", "value": 128, "unit": "µg/mL"}, {"measurement": "selectivity ratio", "setting": "[2]", "value": 1.4}, {"measurement": "selectivity ratio", "setting": "[3]", "value": 0.25}]}, {"smiles": "CC[N+](C)(C)CC1(C)COC(=O)N1Cl.[Cl-]", "note": "(configuration not stated)", "values": [{"measurement": "MFC", "setting": "Candida albicans", "value": 8, "unit": "µg/mL"}, {"measurement": "MBC", "setting": "Escherichia coli", "value": 2, "unit": "µg/mL"}, {"measurement": "MBC", "setting": "Staphylococcus aureus", "value": 4, "unit": "µg/mL"}, {"measurement": "CC50 at 1 h", "setting": "[4]", "value": 860, "unit": "µM"}, {"measurement": "selectivity ratio", "setting": "[2]", "value": 78}, {"measurement": "selectivity ratio", "setting": "[3]", "value": 28}]}, {"smiles": "CC1(C)COC(=O)N1Cl", "values": [{"measurement": "CC50 at 1 h", "setting": "[1]", "value": 70, "unit": "µM"}, {"measurement": "MFC", "setting": "Candida albicans", "value": 512, "unit": "µg/mL"}, {"measurement": "MBC", "setting": "Escherichia coli", "value": 1, "unit": "µg/mL"}, {"measurement": "MBC", "setting": "Staphylococcus aureus", "value": 4, "unit": "µg/mL"}, {"measurement": "selectivity ratio", "setting": "[2]", "value": 5.2}, {"measurement": "selectivity ratio", "setting": "[3]", "value": 0.02}]}, {"smiles": "CCC[N+](C)(C)CC1(C)COC(=O)N1Cl.[Cl-]", "note": "(configuration not stated)", "values": [{"measurement": "MFC", "setting": "Candida albicans", "value": 8, "unit": "µg/mL"}, {"measurement": "MBC", "setting": "Escherichia coli", "value": 2, "unit": "µg/mL"}, {"measurement": "MBC", "setting": "Staphylococcus aureus", "value": 2, "unit": "µg/mL"}, {"measurement": "CC50 at 1 h", "setting": "[4]", "value": 900, "unit": "µM"}, {"measurement": "selectivity ratio", "setting": "[2]", "value": 122}, {"measurement": "selectivity ratio", "setting": "[3]", "value": 31}]}, {"smiles": "CC1(C[N+]2(C)CCCC2)COC(=O)N1Cl.[Cl-]", "note": "(configuration not stated)", "values": [{"measurement": "MFC", "setting": "Candida albicans", "value": 16, "unit": "µg/mL"}, {"measurement": "MBC", "setting": "Escherichia coli", "value": 4, "unit": "µg/mL"}, {"measurement": "MBC", "setting": "Staphylococcus aureus", "value": 4, "unit": "µg/mL"}, {"measurement": "CC50 at 1 h", "setting": "[4]", "value": 1130, "unit": "µM"}, {"measurement": "selectivity ratio", "setting": "[2]", "value": 76}, {"measurement": "selectivity ratio", "setting": "[3]", "value": 19}]}, {"smiles": "C[N+]1(C)CCC2(CC1)CN(Cl)C(=O)O2.[Cl-]", "values": [{"measurement": "MFC", "setting": "Candida albicans", "value": 256, "unit": "µg/mL"}, {"measurement": "MBC", "setting": "Escherichia coli", "value": 16, "unit": "µg/mL"}, {"measurement": "MBC", "setting": "Staphylococcus aureus", "value": 32, "unit": "µg/mL"}, {"measurement": "CC50 at 1 h", "setting": "[4]", "value": 700, "unit": "µM"}, {"measurement": "selectivity ratio", "setting": "[2]", "value": 7.9}, {"measurement": "selectivity ratio", "setting": "[3]", "value": 0.7}]}, {"smiles": "CC1(C)C(C[N+](C)(C)C)OC(=O)N1Cl.[Cl-]", "note": "(configuration not stated)", "values": [{"measurement": "CC50 at 1 h", "setting": "[1]", "value": 690, "unit": "µM"}, {"measurement": "MFC", "setting": "Candida albicans", "value": 64, "unit": "µg/mL"}, {"measurement": "MBC", "setting": "Escherichia coli", "value": 16, "unit": "µg/mL"}, {"measurement": "MBC", "setting": "Staphylococcus aureus", "value": 32, "unit": "µg/mL"}, {"measurement": "selectivity ratio", "setting": "[2]", "value": 7.6}, {"measurement": "selectivity ratio", "setting": "[3]", "value": 2.7}]}, {"smiles": "CC1(C[N+](C)(C)C)COC(=O)N1Cl.[Cl-]", "note": "(configuration not stated)", "values": [{"measurement": "MFC", "setting": "Candida albicans", "value": 16, "unit": "µg/mL"}, {"measurement": "MBC", "setting": "Escherichia coli", "value": 2, "unit": "µg/mL"}, {"measurement": "MBC", "setting": "Staphylococcus aureus", "value": 4, "unit": "µg/mL"}]}, {"smiles": "CC1(CS(=O)(=O)CCCC(=O)O)COC(=O)N1Cl", "note": "(configuration not stated)", "values": [{"measurement": "CC50 at 1 h", "setting": "[1]", "value": 520, "unit": "µM"}, {"measurement": "MFC", "setting": "Candida albicans", "value": "> 1020", "unit": "µg/mL"}, {"measurement": "MBC", "setting": "Escherichia coli", "value": 16, "unit": "µg/mL"}, {"measurement": "MBC", "setting": "Staphylococcus aureus", "value": 8, "unit": "µg/mL"}, {"measurement": "selectivity ratio", "setting": "[2]", "value": 14}]}, {"smiles": "CC1(C)C(CS(=O)(=O)[O-])OC(=O)N1Cl.[Na+]", "note": "(configuration not stated)", "values": [{"measurement": "CC50 at 1 h", "setting": "[1]", "value": 4300, "unit": "µM"}, {"measurement": "MFC", "setting": "Candida albicans", "value": 1020, "unit": "µg/mL"}, {"measurement": "MBC", "setting": "Escherichia coli", "value": 256, "unit": "µg/mL"}, {"measurement": "MBC", "setting": "Staphylococcus aureus", "value": 512, "unit": "µg/mL"}, {"measurement": "selectivity ratio", "setting": "[2]", "value": 2.9}, {"measurement": "selectivity ratio", "setting": "[3]", "value": 1}]}, {"smiles": "CC1(CS(=O)(=O)CCS(=O)(=O)[O-])COC(=O)N1Cl.[Na+]", "note": "(configuration not stated)", "values": [{"measurement": "CC50 at 1 h", "setting": "[1]", "value": 600, "unit": "µM"}, {"measurement": "MFC", "setting": "Candida albicans", "value": 128, "unit": "µg/mL"}, {"measurement": "MBC", "setting": "Escherichia coli", "value": 16, "unit": "µg/mL"}, {"measurement": "MBC", "setting": "Staphylococcus aureus", "value": 32, "unit": "µg/mL"}, {"measurement": "selectivity ratio", "setting": "[2]", "value": 8.5}, {"measurement": "selectivity ratio", "setting": "[3]", "value": 1.5}]}]}
